The values below come from ChEMBL document CHEMBL4359872, “Identification of potent triazolylpyridine nicotinamide phosphoribosyltransferase (NAMPT) inhibitors bearing a 1,2,3-triazole tail group” (Eur J Med Chem, 2019).

The structures appear in SMILES notation. In brackets after ≈: the same amount, converted by molar mass. Activity calls are given as the source filed them. The calls are words filed in the database; no cut-off is given here. Where only a bound is given, the exact number is not on record here.

A short description of data set [1]: Cytotoxicity against human SH-SY5Y cells assessed as cell viability at 1 uM measured after 48 hrs by MTT assay relative to control. The format is cell-based. The settings on record: read-out: Activity. In general terms: Tetrazolium assays rely on reduction of a dye to a coloured formazan, in cell work by metabolically active cells.
For data set [2], the system named is SH-SY5Y. The data set is described as follows: Cytotoxicity against human SH-SY5Y cells measured after 48 hrs by MTT assay. The format is cell-based.
Data set [3] concerns the target Nicotinamide phosphoribosyltransferase (Mus musculus, UniProt Q99KQ4). The data set can be described thus: Inhibition of recombinant mouse wild-type NAMPT expressed in bacterial expression system using PRPP as substrate in presence of mouse NMNAT-3 measured for 1 hr by fluorescence assay. Put shortly:
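In vitro NAMPT enzymatic assay run as concentration-response curves, with IC50 derived from the curves. Mean ± SD of three independent experiments (n = 6).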

The nature of data set [4]: Toxicity in Crl:CD Sprague-Dawley rat heart assessed as increase in cardiomyocytes cytoplasmic vacuolation at 200 mg/kg, po administered once daily for 5 days via gavage by hematoxylin and eosin staining based microscopic analysis. The format is organism-based. The settings on record: in vivo, 120 h.
Data set [5] can be described thus: Toxicity in Crl:CD Sprague-Dawley rat heart assessed as interstitial expansion at 200 mg/kg, po administered once daily for 5 days via gavage by hematoxylin and eosin staining based microscopic analysis. The format is organism-based. The settings on record: in vivo, 120 h.
Data set [6] can be described thus: Half-life in human. The format is ADME.
Data set [7] has as its system 4T1. The data set can be described thus: Antitumor activity against mouse 4T1 cells implanted in BALB/c mouse assessed as reduction in tumor weight at 10 mg/kg, ip bid for 12 days. The format is functional, organism-based. The gist of the method:
(§1)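 Tumour cells implanted in the mammary gland. Dosing began at day 14, once tumours were palpable, after randomization into vehicle and treated groups of 4 mice each. Compound given intraperitoneally at 10 mg/kg twice a day for 12 consecutive days. Data are means of two independent experiments.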

Data set [8] concerns 4T1. The data set can be described thus: Antitumor activity against mouse 4T1 cells implanted in BALB/c mouse assessed as reduction in tumour volume at 10 mg/kg, ip bid for 12 days by vernier caliper method. The format is functional, organism-based. The gist of the method:
as §1

Data set [9] in a line: Toxicity in Crl:CD Sprague-Dawley rat heart assessed as hypereosinophilia at 200 mg/kg, po administered once daily via gavage for 5 days by hematoxylin and eosin staining based microscopic analysis. The format is organism-based. Conditions: in vivo, 120 h.
Data set [10] concerns 4T1. The data set can be described thus: Antitumor activity against mouse 4T1 cells implanted in Balb/c mouse mouse assessed as inhibition of tumor metastasis at 10 mg/kg, ip bid for 12 days measured post last dose by crystal violet staining based thioguanine clonogenic assay. The format is functional, organism-based. Put shortly:
as §1

Data set [11] is described as follows: Toxicity in Crl:CD Sprague-Dawley rat retina at 200 mg/kg, po administered once daily for 5 days via gavage by hematoxylin and eosin staining based microscopic analysis. The format is organism-based. The settings on record: in vivo, 120 h.
In data set [12] the test system is SH-SY5Y. The data set can be described thus: Cytotoxicity against human SH-SY5Y cells assessed as cell viability at 10 uM measured after 48 hrs by MTT assay relative to control. Conditions: read-out: Activity. The format is functional.
Data set [13] can be described thus: Kinetic aqueous solubility of the compound in 80:20 PBS/acetonitrile solution at 200 to 500 uM by HTS assay. The format is physicochemical. The settings on record: read-out: Kinetic_solubility.
Data set [14] is described as follows: Selectivity ratio of EC50 for cytotoxicity against human SH-SY5Y cells to IC50 for recombinant mouse wild-type NAMPT expressed in bacterial expression system. The format is cell-based.
Data set [15] concerns the target Nicotinamide phosphoribosyltransferase (Homo sapiens) (UniProt P43490). The data set is described as follows: Inhibition of NAMPT in human SH-SY5Y cells assessed as reduction in NAD levels at 100 nM measured after 16 hrs by diaphorase and resazurin dye based fluorescence assay relative to control. The format is cell-based. Put shortly: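 SH-SY5Y cells treated at 100 nM for 16 h, then NAD level reduction measured as % of control. Mean ± SD of two independent experiments (n = 6).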
A general note: Resazurin is reduced to fluorescent resorufin, in cell work by metabolically active cells.

Data set [16] is described as follows: Permeability across apical side to basolateral side in human Caco2 cells at 30 uM after 4 hrs by HPLC analysis. The format is ADME, cell-based. The settings on record: caco-2, 4 h. The gist of the method:
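Caco-2 monolayer used to measure apical-to-basal transfer, reported as % permeability and Papp. Terbutaline served as the positive control; n = 3.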
(In general: Caco-2 monolayers are a common model of the intestinal barrier.)

The nature of data set [17]: Toxicity in Crl:CD Sprague-Dawley rat retina at 100 mg/kg, ip administered once daily for 5 days by hematoxylin and eosin staining based microscopic analysis. The format is organism-based. The settings on record: in vivo, 120 h.
The nature of data set [18]: Kinetic aqueous solubility of the compound in 80:20 PBS/acetonitrile solution at 200 uM by HTS assay. The settings on record: buffer. The format is physicochemical.
The nature of data set [19]: Toxicity in Crl:CD Sprague-Dawley rat heart assessed as interstitial expansion at 100 mg/kg, ip administered once daily for 5 days by hematoxylin and eosin staining based microscopic analysis. The format is organism-based. Conditions: in vivo, 120 h.
Data set [20] is described as follows: Toxicity in Crl:CD Sprague-Dawley rat heart assessed as increase in cardiomyocytes cytoplasmic vacuolation at 100 mg/kg, ip administered once daily for 5 days by hematoxylin and eosin staining based microscopic analysis. The format is organism-based. Conditions: in vivo, 120 h.
Data set [21] in a line: Toxicity in Crl:CD Sprague-Dawley rat heart assessed as hypereosinophilia at 100 mg/kg, ip administered once daily for 5 days by hematoxylin and eosin staining based microscopic analysis. The format is organism-based. The settings on record: in vivo, 120 h.

Nicotinamide phosphoribosyltransferase, sequence (Q99KQ4 whole entry): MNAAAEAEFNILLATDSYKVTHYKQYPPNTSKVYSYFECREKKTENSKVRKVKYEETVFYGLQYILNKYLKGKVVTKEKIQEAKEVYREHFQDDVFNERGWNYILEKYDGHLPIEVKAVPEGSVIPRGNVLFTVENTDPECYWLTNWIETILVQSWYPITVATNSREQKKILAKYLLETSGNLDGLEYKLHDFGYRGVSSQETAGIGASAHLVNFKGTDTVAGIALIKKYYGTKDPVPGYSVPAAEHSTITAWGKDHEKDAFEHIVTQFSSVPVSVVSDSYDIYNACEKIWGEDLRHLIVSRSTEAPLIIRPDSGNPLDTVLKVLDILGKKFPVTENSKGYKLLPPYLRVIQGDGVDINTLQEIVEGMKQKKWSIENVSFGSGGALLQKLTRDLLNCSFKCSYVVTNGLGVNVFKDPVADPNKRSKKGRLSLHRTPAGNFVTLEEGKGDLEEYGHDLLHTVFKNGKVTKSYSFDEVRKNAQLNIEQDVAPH
Nicotinamide phosphoribosyltransferase (Homo sapiens), sequence (P43490 whole entry, looked up): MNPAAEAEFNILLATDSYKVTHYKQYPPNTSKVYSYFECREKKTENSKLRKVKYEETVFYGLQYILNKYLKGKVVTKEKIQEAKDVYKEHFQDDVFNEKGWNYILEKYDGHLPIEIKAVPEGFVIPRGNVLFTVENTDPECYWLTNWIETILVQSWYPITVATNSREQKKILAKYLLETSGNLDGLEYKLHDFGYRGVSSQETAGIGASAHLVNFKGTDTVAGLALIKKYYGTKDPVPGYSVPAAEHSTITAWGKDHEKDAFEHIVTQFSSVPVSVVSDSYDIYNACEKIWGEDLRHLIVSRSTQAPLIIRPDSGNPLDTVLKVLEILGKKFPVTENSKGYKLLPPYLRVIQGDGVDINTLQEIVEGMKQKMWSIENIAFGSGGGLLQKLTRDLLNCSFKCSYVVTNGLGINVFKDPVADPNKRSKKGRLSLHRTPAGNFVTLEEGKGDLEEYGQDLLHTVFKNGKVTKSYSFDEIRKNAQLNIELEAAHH

Broadly, the EC50 is the concentration needed to bring the measured effect to its halfway point. A low value points to an effect from little substance. By IC50 is commonly meant the midpoint of a concentration-inhibition curve. `O=C(O)c1cccc(-c2ccccc2C(=O)NCCCCCCCn2cc(-c3cccnc3)nn2)c1`: the viability at 48 h, 1 µM in [1] was found to be 78.4%. Also, the EC50 with SH-SY5Y [2] was above 500 nM. Moreover, the IC50 in data set [3] was above 500 nM.

Broadly, the half-life is the time in which the quantity being followed falls by half. With `N#CN=C(NCCCCCCOc1ccc(Cl)cc1)Nc1ccncc1` [CHS-828], the Activity result in [4], in data set [5], in [9] and in data set [11] was “Non-Toxic” throughout. In addition, the half-life in data set [6] is 2.1 h. For the same molecule, the result in the data set with 4T1 [7] and in the data set on 4T1 [8] was Active. Further, the inhibition entry in the data set with 4T1 [10] is “Active”.

In the case of `O=C(NCCCCCCCn1cc(-c2ccc[n+]([O-])c2)nn1)c1ccccc1-c1ccccc1`, the viability at 48 h, 1 µM in data set [1] amounted to 103%. The IC50 in data set [3] is above 500 nM.

Turning to `O=C(NCCCCCCCn1cc(-c2cccnc2)nn1)c1ccccc1-n1cc(CN2CCCC2)nn1`, in the data set with SH-SY5Y [12], the viability at 10 µM worked out at 61.9%. In addition, the viability at 48 h, 1 µM in data set [1] was 88.9%. Further, the EC50 with SH-SY5Y [2] was above 10000 nM. Further, the solubility kinetic in [13] is 200 to 500 µM (≈ 103 to 257 µg/mL). In addition, in [3], the IC50 was found to be 25.4 nM.

As to `O=C(O)c1ccc(-c2ccccc2C(=O)NCCCCCCCn2cc(-c3cccnc3)nn2)cc1`, in data set [1], the viability at 48 h, 1 µM is 22.5%. This molecule also returned an EC50 with SH-SY5Y [2] of 224 nM. The IC50 in data set [3] was above 500 nM.

For the molecule `CN1CCN(Cc2cn(-c3ccccc3C(=O)NCCCCCCCn3cc(-c4cccnc4)nn3)nn2)CC1`, the viability at 48 h, 1 µM in [1] is 87.7%. The EC50 in the data set on SH-SY5Y [2] is above 10000 nM. In addition, the solubility kinetic in [13] is 200 to 500 µM (≈ 109 to 271 µg/mL). In addition, the Selectivity ratio in [14] turned out to be 200. Besides, in data set [15], the inhibition entry was “inactive”. In addition, in data set [3], the IC50 is 13.6 nM. In data set [16], this molecule returned a permeability below 1%.

On to `O=C(/C=C/c1cccnc1)NCCCCC1CCN(C(=O)c2ccccc2)CC1` [DAPORINAD], for which the viability at 48 h, 1 µM in [1] amounted to 9.7%. Further, the Activity result in data set [17] is “Non-Toxic”; in [19], “Non-Toxic”; in data set [20] it was “Toxic”; in data set [21] it was “Toxic”. It took 2.5 nM to reach a half-maximal effect with SH-SY5Y [2] (EC50). Moreover, the Kinetic_solubility entry in data set [18] is “Soluble”. In [16], the permeability is 20.5%.

In the case of `CC(C)N1CCN(Cc2cn(-c3ccccc3C(=O)NCCCCCCCn3cc(-c4cccnc4)nn3)nn2)CC1`, the viability at 10 µM in the data set with SH-SY5Y [12] came to 64.1%. Besides, the viability at 48 h, 1 µM in data set [1] came out at 80.2%. The EC50 with SH-SY5Y [2] is above 10000 nM. Besides, in data set [13], the solubility kinetic lay within 200 to 500 µM (≈ 114 to 285 µg/mL). In addition, the IC50 in data set [3] amounted to 24.7 nM.

On to `NC(=O)c1ccccc1-c1ccccc1C(=O)NCCCCCCCn1cc(-c2cccnc2)nn1`, for which, in data set [1], the viability at 48 h, 1 µM was found to be 65.7%. The molecule also gave an EC50 in the data set with SH-SY5Y [2] of 289 nM. Moreover, the IC50 in [3] was 87.9 nM.

In the case of `O=C(NCCCCCCCn1cc(-c2cccnc2)nn1)c1ccccc1-c1cccnc1`, the viability at 48 h, 1 µM in data set [1] was 15.1%. In the data set with SH-SY5Y [2], a half-maximal effect (EC50) was put at 36.5 nM. In [3], the IC50 was determined as 28.5 nM.
